The source of these data is ChEMBL document CHEMBL1811825, “Synthesis and antiviral evaluation of 9-(S)-[3-alkoxy-2-(phosphonomethoxy)propyl]nucleoside alkoxyalkyl esters: inhibitors of hepatitis C virus and HIV-1 replication” (Bioorg Med Chem, 2011).

In one series the test system is Human alphaherpesvirus 1. The experiment in a line: Antiviral activity against Human herpesvirus 1 infected in human HFF cells after 3 days by Plaque reduction assay. As to conditions: Human alphaherpesvirus 1, HFF, 72 h. Format: functional, organism-based.
Series [1] deals with Hepatitis C virus. As to the kind of experiment: Antiviral activity against HCV JFH-1 infected in human Huh-7.5.1 cells after 48 to 72 hrs by luciferase reporter assay. The series is classed as functional, organism-based, Hepacivirus hominis. The conditions noted are these: JFH-1, Huh-7.5.1.
The test system of the next series is Vaccinia virus. As to the kind of experiment: Antiviral activity against Vaccinia virus infected in human HFF cells after 3 days by Plaque reduction assay. The series is classed as functional, organism-based. The conditions noted are these: Orthopoxvirus vaccinia, 72 h. On the technique in general: Plaques are areas of infected cells; plaque reduction assays count them against a control.

The subject of series [2] is Hepatitis C virus. The experiment in a line: Antiviral activity against Hepatitis C virus genotype 1b infected in human Huh-7.5.1 cells after 48 to 72 hrs by luciferase reporter assay. The series is classed as functional, organism-based, Hepacivirus hominis. Background: A reporter such as luciferase makes a cellular process visible.
The next series concerns Cowpox virus. As to the kind of experiment: Antiviral activity against Cowpox virus infected in human HFF cells after 3 days by Plaque reduction assay. Format: functional, organism-based. The conditions noted are these: 72 h.
Series [3] in a line: Cytotoxicity against human Huh7.5.1 cells by fluorescent cell viability assay. Format: cell-based, Huh-7.
Series [4] deals with Human immunodeficiency virus 1. As to the kind of experiment: Antiviral activity against HIV-1 LAI infected in human MT2 cells assessed as p24 antigen production after 4 days by ELISA. The series is classed as functional, organism-based. The conditions noted are these: Human immunodeficiency virus 1, LAI, MT2, 96 h. The method in brief:
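MT-2 cells in RPMI 1640 with 10% FBS, 10 mM HEPES, penicillin/streptomycin, inoculated with HIV-1 LAI at MOI 0.001 TCID50/cell; threefold serial drug dilutions, three wells each.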

The subject of the next series is Human betaherpesvirus 5. The experiment in a line: Antiviral activity against Human cytomegalovirus infected in human HFF cells after 8 days by Plaque reduction assay. The series is classed as functional, organism-based. The conditions noted are these: Human betaherpesvirus 5, HFF, 192 h.
The subject of the next series is MT2. As to the kind of experiment: Cytotoxicity against human MT2 cells after 72 hrs by propidium iodide staining-based flow cytometry. The conditions noted are these: mt2, 72 h. Format: cell-based. (In general: In flow cytometry, cells or beads pass a laser one at a time.)
The nature of series [5]: Selectivity index, ratio of CC50 for human Huh7.5.1 cells to EC50 for HCV genotype1b in human Huh-7.5.1 cells. The series is classed as functional, Huh-7.
Series [6] can be described thus: Selectivity index, ratio of CC50 for human Huh7.5.1 cells to EC50 for HCV JFH-1 in human Huh-7.5.1 cells. Format: functional, Huh-7.
The nature of series [7]: Selectivity index, ratio of CC50 for human MT2 cells to EC50 for HIV-1 LAI infected in human MT2 cells. Format: toxicity, cell-based. The conditions noted are these: read-out: Ratio CC50/EC50.

The structures appear in SMILES notation. A value given as a limit tells only on which side of the number the result lay.

`CCCCCCCCCCCCCCCCCCOCCOP(=O)(O)CO[C@H](COC)Cn1cnc2c(N)ncnc21`: the EC50 (usually the concentration that produces a half-maximal response) in the series with Human alphaherpesvirus 1 was 45.7 µM; in the series with Hepatitis C virus [1] it was 2.38 µM; in the series on Vaccinia virus, 18.3 µM; in the series on Hepatitis C virus [2], 1.43 µM; in the series with Cowpox virus, more than 20 µM; in [4] it was 30 nM. The EC50 with Human betaherpesvirus 5 was determined as 1.55 µM. Further, the half-maximal cytotoxic concentration (CC50) (commonly the concentration at which the toxic effect on the cells reaches its halfway point) in series [3] (Huh7.5.1 cells) is more than 150 µM.
In the case of `CCCCCCCCCCCCCCCCCCOCCOP(=O)(O)CO[C@@H](COC)Cn1cnc2c(N)ncnc21`, the EC50 worked out at 5.33 µM in the series on Hepatitis C virus [1], 4.65 µM in the series on Hepatitis C virus [2] and 4800 nM in [4]. In addition, the CC50 in [3] (Huh7.5.1 cells) is more than 150 µM.
Take `CCCCCCCCCCCCCCCCOCCCOP(=O)(O)CO[C@H](COC)Cn1cnc2c(N)ncnc21`: the EC50 stood at 4.64 µM with Hepatitis C virus [1], 2.36 µM with Hepatitis C virus [2] and 200 nM in series [4]. The CC50 was more than 150 µM in series [3] (Huh7.5.1 cells) and 32 µM in the series on MT2.
Regarding `CCCCCCCCCCCCCCCCCCOCCOP(=O)(O)CO[C@H](COC)Cn1cnc2c(N)nc(N)nc21`, the concentration for a half-maximal effect (EC50) is 21.4 µM in the series with Hepatitis C virus [1], 20.1 µM with Hepatitis C virus [2] and 230 nM in series [4]. For the same compound, the results for the CC50 (in series [3] (huh-7); with MT2) were 99 µM and 18 µM, respectively.
As for `CCCCCCCCCCCCCCCCCCOCCOP(=O)(O)CO[C@@H](COC)Cn1cnc2c(N)nc(N)nc21`, the figures for the EC50 (with Hepatitis C virus [1]; with Hepatitis C virus [2]; in series [4]) were 25.8 µM, 25.6 µM and 40 nM, respectively. In addition, the values for the CC50 (in series [3] (Huh7.5.1 cells); in the series with MT2) were more than 150 µM and 19.7 µM, respectively.
As to `CCCCCCCCCCCCCCCCOCCCOP(=O)(O)CO[C@H](COC)Cn1cnc2c(N)nc(N)nc21`, the EC50 came to 23.6 µM in the series on Hepatitis C virus [1], 21.3 µM in the series with Hepatitis C virus [2] and 4600 nM in [4]. For the same compound, the CC50 worked out at 91.5 µM in series [3] (huh-7) and 22.7 µM with MT2.
Consider `CCCCCCCCCCCCCCCCCCOCCOP(=O)([O-])CO[C@H](COC)Cn1cnc2c(=O)[nH]c(N)nc21.[Na+]`, for which the EC50 in the series on Hepatitis C virus [1] turned out to be 10.7 µM; in the series with Hepatitis C virus [2], 8.26 µM; in [4] it was 200 nM. Moreover, the “Ratio CC50/EC50” value in series [5] was more than 18.2; in [6] it was more than 14. For the same compound, the figures for the cytotoxic concentration (CC50) (in series [3] (Huh7.5.1 cells); in the series with MT2) were more than 150 µM and 25 µM, respectively. For the same compound, the selectivity ratio in [7] was determined as 125.
With `CCCCCCCCCCCCCCCCCCOCCOP(=O)([O-])CO[C@@H](COC)Cn1cnc2c(=O)[nH]c(N)nc21.[Na+]`, the concentration giving a half-maximal response (EC50) with Hepatitis C virus [1] was 12.4 µM; in the series with Hepatitis C virus [2], 12.6 µM; in [4], less than 0.01 nM. Further, the “Ratio CC50/EC50” value was more than 11.9 in series [5] and more than 12.1 in series [6]. Besides, the values for the half-maximal cytotoxic concentration (CC50) (in series [3] (Huh7.5.1 cells); with MT2) were more than 150 µM and 44 µM, respectively. Also, in [7], the selectivity ratio was more than 4.4e+06.
For `CCCCCCCCCCCCCCCCOCCCOP(=O)(O)CO[C@H](COC)Cn1cnc2c(=O)[nH]c(N)nc21`, the EC50 was found to be 24.8 µM in the series with Hepatitis C virus [1], 22 µM in the series with Hepatitis C virus [2] and 2030 nM in series [4]. The CC50 in series [3] (Huh7.5.1 cells) is more than 150 µM; in the series with MT2, 29.3 µM.
Consider `CCCCCCCCCCCCCCCCCCOCCOP(=O)(O)CO[C@H](COC)Cn1ccc(N)nc1=O`, for which the values for the EC50 (in the series with Hepatitis C virus [1]; in the series on Hepatitis C virus [2]; in series [4]) were more than 150 µM, more than 150 µM and 12700 nM, respectively. Moreover, the half-maximal cytotoxic concentration (CC50) in [3] (Huh7.5.1 cells) was more than 150 µM; in the series on MT2, 60.7 µM. In addition, in series [7], the selectivity ratio amounted to 4.8.
Consider `CCCCCCCCCCCCCCCCOCCCOP(=O)(O)CO[C@H](COC)Cn1cnc2c(OC)ncnc21`, for which the concentration for a half-maximal effect (EC50) was 12.5 µM in the series on Hepatitis C virus [1], 8.9 µM in the series on Hepatitis C virus [2] and more than 10000 nM in series [4]. Also, the half-maximal cytotoxic concentration (CC50) is more than 150 µM in series [3] (Huh7.5.1 cells) and 22 µM with MT2.
With `CCCCCCCCCCCCCCCCOCCCOP(=O)(O)CO[C@H](COC)Cn1cnc2c(OC)nc(N)nc21`, the figures for the EC50 (in the series with Hepatitis C virus [1]; in the series on Hepatitis C virus [2]; in [4]) were 17.4 µM, 18.1 µM and more than 10000 nM, respectively. For the same compound, the CC50 is more than 150 µM in series [3] (Huh7.5.1 cells) and 34.3 µM in the series on MT2.
Turning to `CCCCCCCCCCCCCCCCCCOCCOP(=O)(O)CO[C@H](CO)Cn1cnc2c(N)ncnc21`, the half-maximal effective concentration (EC50) was less than 0.0001 µM with Human alphaherpesvirus 1, 1.65 µM in the series with Hepatitis C virus [1], 1.55 µM with Hepatitis C virus [2] and 0.1 nM in series [4]. In addition, the 50% cytotoxic concentration (CC50) in [3] (huh-7) was 35.6 µM; in the series on MT2 it was 0.033 µM.
Turning to `CCCCCCCCCCCCCCCCOCCCOP(=O)(O)COC(COCC)Cn1cnc2c(N)ncnc21` (racemic), the EC50 with Hepatitis C virus [1] was 8.87 µM; with Hepatitis C virus [2] it was 7.59 µM; in [4], more than 10000 nM. Besides, the CC50 in series [3] (huh-7) came to 99 µM; with MT2, 23.6 µM.
In the same order, the values of `CCCCCCCCCCCCCCCCOCCCOP(=O)(O)COC(COC(C)C)Cn1cnc2c(N)ncnc21` (racemic) are 98.8 µM, 51.2 µM, more than 10000 nM, 100 µM and 30.3 µM.
Regarding `CCCCCCCCCCCCCCCCOCCCOP(=O)([O-])COC(COCC)Cn1cnc2c(N)nc(N)nc21.[Na+]` (racemic), the EC50 with Hepatitis C virus [1] was 19.5 µM; in the series on Hepatitis C virus [2] it was 18.2 µM; in series [4], more than 10000 nM. The “Ratio CC50/EC50” value is reported as more than 8.2 in series [5] and more than 7.69 in [6]. For the same compound, the results for the CC50 (in [3] (Huh7.5.1 cells); in the series with MT2) were more than 150 µM and 30.7 µM, respectively.
Turning to `CCCCCCCCCCCCCCCCOCCCOP(=O)([O-])COC(COCC)Cn1cnc2c(=O)[nH]c(N)nc21.[Na+]` (racemic), the 50% effective concentration (EC50) in the series with Hepatitis C virus [1] was 13.2 µM; in the series with Hepatitis C virus [2], 25.5 µM; in series [4] it was more than 10000 nM. Also, the “Ratio CC50/EC50” value in [5] is more than 5.88; in series [6], more than 11.4. The cytotoxic concentration (CC50) in series [3] (Huh7.5.1 cells) is more than 150 µM; in the series on MT2 it was 14.9 µM.
